Read-outs that look alike come from different tables or passages of the source.
Key:
[1] = MAD phase pharmacokinetics; assay type: in vivo, human; conditions: for AUC / Cmax / concentration at 11 day / concentration at 12 day / concentration at 13 day / concentration at 14 day / Tmax / concentration at 1 day: human, plasma, oral; for AUC: AUC τ; for Cmax: C max; for concentration at 11 day / concentration at 12 day / concentration at 13 day / concentration at 14 day / concentration at 1 day: C trough; for concentration at 11 day: day 11; for concentration at 12 day: day 12; for concentration at 13 day: day 13
Summary of the method: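 MAD phase, 2–15 mg q.d. oral for 14 days. Plasma was sampled predose daily and 15 min–48 h on days 1 and 14. Urine was pooled over 24 h on days 1 and 14. One CSF sample was taken 3 h postdose on day 7 (10 mg cohort). All matrices were assayed by validated LC-MS/MS. Derived: Cmax, Tmax, t1/2, AUCτ, Ctrough, peak-to-trough ratio, accumulation ratios, and CSF/plasma ratio corrected for protein binding. Results reported as geometric means (95% CI) and medians.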

[2] = test system: healthy subjects; test: First-in-human trial, all phases: overall safety and tolerability; assay type: in vivo
Summary of the method: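 Safety covered all dosed subjects in the SAD, MAD and FI phases: AEs (MedDRA 21.1), concomitant medication, vital signs, ECGs, physical exams and safety labs. BP was taken after 5 min supine, then ≥1 min sitting and 1–3 min standing. Orthostasis was defined as an SBP fall ≥20 mmHg or DBP fall ≥10 mmHg within 3 min standing. TEAEs were summarized by treatment, organ class, severity and drug-relatedness.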

[3] = monkeys, preclinical experiments, cited from earlier work
[4] = 2 mg, GeoMean, MAD 2 mg q.d., day 14
[5] = 2 mg, Median, MAD 2 mg q.d., day 14
[6] = 5 mg, GeoMean, MAD 5 mg q.d., day 1
[7] = 5 mg, GeoMean, MAD 5 mg q.d., day 14
[8] = 5 mg, Median, MAD 5 mg q.d., day 1
[9] = 5 mg, Median, MAD 5 mg q.d., day 14
[10] = 10 mg, GeoMean, MAD 10 mg q.d., day 1
[11] = 10 mg, GeoMean, MAD 10 mg q.d., day 14
[12] = 10 mg, Median, MAD 10 mg q.d., day 1
[13] = 10 mg, Median, MAD 10 mg q.d., day 14
[14] = 15 mg, GeoMean, MAD 15 mg q.d., day 1
[15] = 15 mg, GeoMean, MAD 15 mg q.d., day 14
[16] = 15 mg, Median, MAD 15 mg q.d., day 1
[17] = 15 mg, Median, MAD 15 mg q.d., day 14

## Fc1ccccc1Cc1nc(-c2nc(C(F)(F)F)n[nH]2)cn2ccnc12 [zagociguat, 8‐(2‐fluorobenzyl)‐6‐(3‐(trifluoromethyl)‐1H‐1,2,4‐triazol‐5‐yl)imidazo[1,2‐a]pyrazine]
[1]; both, 2 mg, Median, MAD 2 mg q.d., day 14
  AUC: 17000 ng·h/mL
[1]; 2 mg, GeoMean, MAD 2 mg q.d., day 1
  Cmax: 260 ng/mL
[1]; [4]
  Cmax: 880 ng/mL
  concentration at 14 day: 624 ng/mL
[1]; 2 mg, Median, MAD 2 mg q.d., day 1
  Cmax: 268 ng/mL
[1]; [5]
  Cmax: 888 ng/mL
  concentration at 14 day: 632 ng/mL
[1]; 2 mg, GeoMean, MAD 2 mg q.d.
  concentration at 11 day: 587 ng/mL
  concentration at 12 day: 593 ng/mL
  concentration at 13 day: 616 ng/mL
[1]; 2 mg, Median, MAD 2 mg q.d.
  concentration at 11 day: 579 ng/mL
  concentration at 12 day: 584 ng/mL
  concentration at 13 day: 610 ng/mL
[1]; 2 mg, T max, Median, MAD 2 mg q.d., day 1
  Tmax: 1 h
[1]; 2 mg, T max, Median, MAD 2 mg q.d., day 14
  Tmax: 1 h
[1]; [6]
  AUC: 11000 ng·h/mL
  Cmax: 602 ng/mL
  concentration at 1 day: 389 ng/mL
[1]; [7]
  AUC: 42100 ng·h/mL
  Cmax: 2080 ng/mL
  concentration at 14 day: 1540 ng/mL
[1]; [8]
  AUC: 11500 ng·h/mL
  Cmax: 597 ng/mL
  concentration at 1 day: 410 ng/mL
[1]; [9]
  AUC: 43900 ng·h/mL
  Cmax: 2230 ng/mL
  concentration at 14 day: 1640 ng/mL
[1]; 5 mg, GeoMean, MAD 5 mg q.d.
  concentration at 11 day: 1480 ng/mL
  concentration at 12 day: 1500 ng/mL
  concentration at 13 day: 1510 ng/mL
[1]; 5 mg, Median, MAD 5 mg q.d.
  concentration at 11 day: 1540 ng/mL
  concentration at 12 day: 1580 ng/mL
  concentration at 13 day: 1580 ng/mL
[1]; 5 mg, T max, Median, MAD 5 mg q.d., day 1
  Tmax: 2 h
[1]; 5 mg, T max, Median, MAD 5 mg q.d., day 14
  Tmax: 3 h
[1]; [10]
  AUC: 20100 ng·h/mL
  Cmax: 1070 ng/mL
  concentration at 1 day: 751 ng/mL
[1]; [11]
  AUC: 76800 ng·h/mL
  Cmax: 3910 ng/mL
  concentration at 14 day: 2850 ng/mL
[1]; [12]
  AUC: 21500 ng·h/mL
  Cmax: 1140 ng/mL
  concentration at 1 day: 750 ng/mL
[1]; [13]
  AUC: 82100 ng·h/mL
  Cmax: 4050 ng/mL
  concentration at 14 day: 2820 ng/mL
[1]; 10 mg, GeoMean, MAD 10 mg q.d.
  concentration at 11 day: 2760 ng/mL
  concentration at 12 day: 2910 ng/mL
  concentration at 13 day: 2840 ng/mL
[1]; 10 mg, Median, MAD 10 mg q.d.
  concentration at 11 day: 3090 ng/mL
  concentration at 12 day: 3240 ng/mL
  concentration at 13 day: 3190 ng/mL
[1]; 10 mg, T max, Median, MAD 10 mg q.d., day 1
  Tmax: 3 h
[1]; 10 mg, T max, Median, MAD 10 mg q.d., day 14
  Tmax: 2.2 h
[1]; [14]
  AUC: 31300 ng·h/mL
  Cmax: 1620 ng/mL
[1]; [15]
  AUC: 116000 ng·h/mL
  Cmax: 5850 ng/mL
[1]; [16]
  AUC: 30100 ng·h/mL
  Cmax: 1530 ng/mL
[1]; [17]
  AUC: 112000 ng·h/mL
  Cmax: 5800 ng/mL
[1]; 15 mg, T max, Median, MAD 15 mg q.d., day 1
  Tmax: 3 h
[1]; 15 mg, T max, Median, MAD 15 mg q.d., day 14
  Tmax: 3.5 h
[1]; Median observed T max, range, MAD all doses, days 1 and 14
  Tmax: 1 to 3.5 h
[1]; treatment period of 14 days
  Drug accumulation: moderate drug accumulation
[2]; across all study phases
  Severity of observed TEAEs: mild and transient
[2]; all doses evaluated, all study phases
  Tolerability: well‐tolerated
[2]; all phases
  Bleeding time and bleeding events: no increases in bleeding time nor any bleeding events
[2]; all study phases
  Deaths or other serious AEs: No deaths or other serious AEs
[3]; intravenous administration
  Geometric mean CSF/free plasma ratio: 0.57
[3]; oral administration
  Geometric mean CSF/free plasma ratio: 0.48
